≈ marks a conversion by molar mass, not a printed value.
Each compound was assayed on Mycobacterium tuberculosis (assay: Antitubercular activity against Mycobacterium bovis BCG after 7 days by alamar blue assay). Settings: variant bovis BCG, 168 h.
Format: functional
Procedure, shortened: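 Frozen BCG stock thawed, lightly sonicated, diluted in Dubos broth/OADC to 4 × 10^4 bacteria/well; compounds at varied concentrations in PBS/2.5-5% DMSO, 37 °C for 7 days, then Alamar Blue 24 h. Ethambutol control; triplicate.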

Point of comparison: O=C1C(NC(c2ccccc2)c2ccccc2)=C(Cl)C(=O)c2ncccc21, MIC 6.3 µg/mL (≈ 16.8 µM). Against it:
- CNC1=C([S+](C)[O-])C(=O)c2ncccc2C1=O (stereo unspecified) — 4-fold higher, 25 µg/mL (≈ 99.9 µM)
- CNC1=C(SC)C(=O)c2ncccc2C1=O — 2-fold higher, 12.5 µg/mL (≈ 53.4 µM)
- CNC1=C(SC)C(=O)c2cccnc2C1=O — higher, > 50 µg/mL
- CNC1=C(Sc2ccccc2)C(=O)c2cccnc2C1=O — 2-fold higher, 12.5 µg/mL (≈ 42.2 µM)
- O=C1C(Sc2ccccc2)=C(Sc2ccccc2)C(=O)c2ncccc21 — higher, > 50 µg/mL
- CNC1=C([S+](C)[O-])C(=O)c2cccnc2C1=O (stereo unspecified) — higher, > 50 µg/mL
- O=C1C(NCCCl)=C(Cl)C(=O)c2ncccc21 — the same, 6.3 µg/mL (≈ 23.2 µM)
- O=C1C(NCCBr)=C(Cl)C(=O)c2ncccc21 — 2-fold lower, 3.13 µg/mL (≈ 9.92 µM)
- Cc1ccc(S(=O)(=O)C2=C(S(=O)(=O)c3ccc(C)cc3)C(=O)c3ncccc3C2=O)cc1 — the same, 6.3 µg/mL (≈ 13.5 µM)
- Cc1ccc2c(n1)C(=O)C(NCCBr)=C(Cl)C2=O — 2-fold higher, 12.5 µg/mL (≈ 37.9 µM)
- CS(=O)(=O)C1=C(N)C(=O)c2cccnc2C1=O — 4-fold higher, 25 µg/mL (≈ 99.1 µM)
- Oc1c(Sc2ccccc2)c(Sc2ccccc2)c(O)c2ncccc12 — 4-fold higher, 25 µg/mL (≈ 66.2 µM)
- O=C1C(Cl)=C(NCCBr)C(=O)c2ncccc21 — the same, 6.3 µg/mL (≈ 20 µM)
- CSC1=C(SC)C(=O)c2ncccc2C1=O — the same, 6.3 µg/mL (≈ 25.1 µM)
- CSC1=C(N)C(=O)c2cccnc2C1=O — the same, 6.3 µg/mL (≈ 28.6 µM)
- Cc1ccc2c(n1)C(=O)C(Cl)=C(Cl)C2=O — the same, 6.3 µg/mL (≈ 26 µM)
- O=C1c2cccnc2C(=O)C2SCCNC12 (stereo unspecified) — the same, 6.3 µg/mL (≈ 26.9 µM)
- O=C1C(Cl)=C(NCCCl)C(=O)c2ncccc21 — 2-fold higher, 12.5 µg/mL (≈ 46.1 µM)
- CNC1=C(Sc2ccccc2)C(=O)c2ncccc2C1=O — 2-fold higher, 12.5 µg/mL (≈ 42.2 µM)
- O=C1C2=C(NCCS2)C(=O)c2ncccc21 — the same, 6.3 µg/mL (≈ 27.1 µM)
- CNC1=C(Cl)C(=O)c2cccnc2C1=O — 2-fold higher, 12.5 µg/mL (≈ 56.1 µM)
- CNC1=C(Cl)C(=O)c2ncccc2C1=O — 2-fold higher, 12.5 µg/mL (≈ 56.1 µM)
- C[S+]([O-])C1=C(N)C(=O)c2cccnc2C1=O (stereo unspecified) — 4-fold lower, 1.56 µg/mL (≈ 6.6 µM)
- Cc1ccc(S(=O)(=O)C2=C(Cl)C(=O)c3ncccc3C2=O)cc1 — higher, > 50 µg/mL
- Cc1ccc2c(n1)C(=O)C(Cl)=C(NCCBr)C2=O — 2-fold higher, 12.5 µg/mL (≈ 37.9 µM)

Source: ChEMBL document CHEMBL1157933, “The anti-cancer, anti-inflammatory and tuberculostatic activities of a series of 6,7-substituted-5,8-quinolinequinones” (Bioorg Med Chem, 2010)
